The record followed here is ChEMBL document CHEMBL3244233, “Synthesis and biological activities of some N6- and N9-carbamoyladenines and related ribonucleosides” (1977).

A value given as a limit tells only on which side of the number the result lay.

Assay type in all cases: functional
Assay [1] in a line: Growth inhibition of human Nc37 cells assessed as viable cells at 10^-4 M after 72 hrs relative to control. Conditions: NC-37, 72 h, read-out: Activity. The essentials: (§1)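 Nc 37 cells come from a normal human buffy coat, RPMI 6410 from the buffy coat of a myeloblastic leukemia patient, and L1210 is mouse leukemia. Cells were grown in RPMI 1640 with 10% fetal calf serum and exposed to compound at 10^-4 M in medium containing 0.5% Me2SO for 72 h. Viable cell number is expressed as percent of 0.5% Me2SO controls and scored as ++ 30-60%, + 60-80%, ± 80-90%, NA 90-110%.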

Assay [2] can be described thus: Growth inhibition of human RPMI6410 cells assessed as viable cells at 10^-4 M after 72 hrs relative to control. As to conditions: RPMI 6410, 72 h, read-out: Activity. The essentials:
as §1

Another assay relates to L1210. Put plainly: Growth inhibition of mouse L1210 cells assessed as viable cells at 10^-4 M after 72 hrs relative to control. Conditions: L1210, 72 h, read-out: Activity. The essentials:
as §1

As for `Nc1ncnc2c1ncn2C(=O)NC(Cc1ccccc1)C(=O)OCc1ccccc1` (configuration not stated), the values for the viability at 100 µM (in assay [1]; in assay [2]; in the assay on L1210) were 60%, 90% and 30%, respectively.
In the same order, the values of `CC(C)(C)NC(=O)Nc1ncnc2[nH]cnc12` are 60%, 60% and 60%.
With `O=C(NCCc1ccccc1Cl)Nc1ncnc2[nH]cnc12`, the viability at 100 µM in assay [1] is 30%; in assay [2] it was 60%; in the assay on L1210, 60%.
As for `Nc1ncnc2c1ncn2C(=O)Nc1ccccc1`, the viability at 100 µM was 90% in assay [1], 60% in assay [2] and 30% in the assay with L1210.
In the same order, the values of `O=C(Nc1ccccc1)Nc1ncnc2c1ncn2C(=O)Nc1ccccc1` are 60%, 80% and 30%.
In the same order, the values of `Cc1ccccc1NC(=O)Nc1ncnc2c1ncn2C(=O)Nc1ccccc1C` are 60%, 90% and 60%.
In the same order, the values of `CN(C(=O)Nc1ccccc1)c1ncnc2c1ncn2C(=O)Nc1ccccc1` are 90%, 60% and 30%.
Turning to `O=C(Nc1ccccc1F)Nc1ncnc2c1ncn2[C@@H]1O[C@H](CO)[C@@H](O)[C@H]1O`, the viability at 100 µM worked out at 60% in assay [1], 30% in assay [2] and 30% in the assay with L1210.
Turning to `COc1ccc(NC(=O)Nc2ncnc3c2ncn3C(=O)NC(C)(C)C)cc1`, the viability at 100 µM was 90% in assay [1], 80% in assay [2] and 80% in the assay with L1210.
Turning to `CNC(=S)Nc1ncnc2[nH]cnc12`, the viability at 100 µM (in assay [1]; in assay [2]; with L1210) was 60% in each case.
For `CC(C)C(NC(=O)n1cnc2c(N)ncnc21)C(=O)OCc1ccccc1` (configuration not stated), the figures for the viability at 100 µM (in assay [1]; in assay [2]; in the assay with L1210) were 60%, 30% and 30%, respectively.
`O=C(Nc1ccccc1)Nc1ncnc2[nH]cnc12`: the viability at 100 µM in assay [1] was 60%; in assay [2], 80%; in the assay on L1210, 60%.
On to `CC(C)(C)CNC(=O)Nc1ncnc2c1ncn2[C@@H]1O[C@H](CO)[C@@H](O)[C@H]1O`, for which the viability at 100 µM in assay [1] is 90%; in assay [2], 90%; with L1210, 80%.
Regarding `CN(C(=O)Nc1ccccc1Cl)c1ncnc2c1ncn2C(=O)Nc1ccccc1Cl`, the figures for the viability at 100 µM (in assay [1]; in assay [2]; in the assay on L1210) were 90%, 60% and 30%, respectively.
As to `O=C(O)CNC(=O)CNC(=O)Nc1ncnc2[nH]cnc12`, the viability at 100 µM (in assay [1]; in assay [2]; with L1210) was 90% in each case.
`CCOC(=O)CNC(=O)n1cnc2c(N)ncnc21`: the viability at 100 µM in assay [1] is 60%; in assay [2], 60%; with L1210 it was 30%.
In the case of `CCCCCCCC(=O)n1cnc2c(N)ncnc21`, the results for the viability at 100 µM (in assay [1]; in assay [2]; with L1210) were 60%, 60% and 30%, respectively.
With `CCOC(=O)CNC(=O)N(C)c1ncnc2c1ncn2C(=O)NCC(=O)OCC`, the viability at 100 µM in assay [1] amounted to 90%; in assay [2], 90%; in the assay on L1210, 60%.
With `CCCCNC(=O)Nc1ncnc2c1ncn2C(=O)NCCCC`, the viability at 100 µM turned out to be 90% in assay [1], 60% in assay [2] and 30% in the assay on L1210.
In the same order, the values of `COc1ccc(NC(=O)Nc2ncnc3c2ncn3C(=O)Nc2ccc(OC)cc2)cc1` are 90%, 90% and 30%.
In the same order, the values of `CCCCNC(=S)n1cnc2c(N)ncnc21` are 60%, 60% and 60%.
Turning to `CNc1ncnc2c1ncn2C(=O)NC(C)(C)C`, the viability at 100 µM (in assay [1]; in assay [2]; with L1210) was 60% throughout.
Take `CC(=O)n1cnc2c(N)ncnc21`: the viability at 100 µM in assay [1] stood at 90%; in assay [2], 90%; in the assay on L1210 it was 30%.
`C=CCNC(=O)Nc1ncnc2[nH]cnc12`: the viability at 100 µM (in assay [1]; in assay [2]; in the assay on L1210) was 60% each time.
Turning to `CCOC(=O)n1cnc2c(NC)ncnc21`, the viability at 100 µM in assay [1] is 30%; in assay [2] it was 30%; in the assay on L1210, 90%.
Turning to `O=C(NCCc1ccccc1Cl)Nc1ncnc2c1ncn2[C@@H]1O[C@H](CO)[C@@H](O)[C@H]1O`, the viability at 100 µM in assay [1] turned out to be 60%.
Consider `CNC(=O)n1cnc2c(NC)ncnc21`, for which the viability at 100 µM in assay [1] was determined as 30%; in assay [2], 60%; in the assay on L1210, 90%.
In the same order, the values of `CC(C)(C)NC(=O)n1cnc2c(NC(=O)Nc3ccccc3F)ncnc21` are 60%, 60% and greater than 30%.
In the same order, the values of `O=C(Nc1ncnc2[nH]cnc12)NC1CCCCC1` are 60%, 60% and 60%.
In the same order, the values of `Nc1ncnc2c1ncn2C(=O)Nc1ccccc1F` are 90%, 60% and 60%.
As for `CC(=O)OC[C@H]1O[C@@H](n2cnc3c(NC(=O)Nc4ccccc4Cl)ncnc32)[C@H](OC(C)=O)[C@@H]1OC(C)=O`, the figures for the viability at 100 µM (in assay [1]; in assay [2]; in the assay with L1210) were 30%, 30% and greater than 30%, respectively.
As to `O=C(Nc1ccccc1C(F)(F)F)Nc1ncnc2[nH]cnc12`, the viability at 100 µM was found to be 30% in assay [1] and 90% in assay [2].
With `CCCCNC(=O)Nc1ncnc2[nH]cnc12`, the viability at 100 µM in assay [1] was 60%; in assay [2] it was 60%; in the assay on L1210, 30%.
Take `Cc1ccc(NC(=O)Nc2[nH]cnc3ncnc2-3)cc1`: the viability at 100 µM in assay [1] was 90%; in assay [2] it was 60%; with L1210 it was greater than 30%.
Consider `O=C(Nc1ccc(Br)cc1)Nc1ncnc2c1ncn2C(=O)Nc1ccc(Br)cc1`, for which, in assay [1], the viability at 100 µM turned out to be 60%.
Take `CNC(=O)Nc1ncnc2c1ncn2C(=O)Nc1ccccc1`: the viability at 100 µM in assay [1] worked out at 90%; in assay [2], 90%; in the assay on L1210 it was 30%.
Take `CCCCNC(=S)Nc1ncnc2[nH]cnc12`: the viability at 100 µM was found to be 30% in assay [1], 60% in assay [2] and 30% in the assay with L1210.
Turning to `CCCC(=O)n1cnc2c(N)ncnc21`, the viability at 100 µM in assay [1] is 90%; in assay [2], 60%; with L1210 it was 60%.
`CC(=O)OC[C@H]1O[C@@H](n2cnc3c(NC(=O)Nc4ccc(Cl)cc4)ncnc32)[C@H](OC(C)=O)[C@@H]1OC(C)=O`: the viability at 100 µM in assay [1] was 30%; in assay [2] it was 30%; in the assay with L1210 it was greater than 30%.
